Experimental data published in ChEMBL document CHEMBL1139875, “Discovery of 4-aminobutyric acid derivatives possessing anticonvulsant and antinociceptive activities: a hybrid pharmacophore approach” (2007).
The source made the active and inactive calls. No cut-off for these calls is given here.

Experiments:
[1] = system: Mus musculus; assay: Neurotoxicity in Swiss Albino mouse at 100 mg/kg, ip after 4 hrs by rotarod test; assay type: functional, organism-based; design: dose 100 mg/kg
How it was run: (§1)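 Swiss mice (20-25 g) are trained on an accelerating rotorod (10 rpm, 3.2 cm rod), then injected i.p. at 30, 100 or 300 mg/kg, with three per group. Neurotoxicity means failure to keep equilibrium for at least 1 min in each of three trials, checked at 0.5 and 4 h. The value reported is the minimum dose affecting half or more of the mice.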

[2] = system: Mus musculus; assay: Anticonvulsant activity in Swiss Albino mouse at 30 mg/kg, ip after 4 hrs by MES test; assay type: functional, organism-based; design: dose 30 mg/kg
How it was run: (§2)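 Mice (Swiss, 20-25 g) given i.p. doses of 30, 100 and 300 mg/kg under ADD program protocols, three per group, examined at 0.5 and 4 h in MES, scPTZ, scSTY or scPIC seizure tests. Value is the minimum dose protecting half or more of the mice.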

[3] = system: Mus musculus; assay: Anticonvulsant activity in Swiss Albino mouse at 300 mg/kg, ip after 0.5 hr by scPIC test; assay type: functional, organism-based; design: dose 300 mg/kg; how it was run: as §2
[4] = system: Mus musculus; assay: Anticonvulsant activity in Swiss Albino mouse at 300 mg/kg, ip after 0.5 hr by scSTY test; assay type: functional, organism-based; design: dose 300 mg/kg; how it was run: as §2
[5] = system: Mus musculus; assay: Analgesic activity in Swiss Albino mouse assessed as number of acetic acid-induced writhing per 30 min after 100 mg/kg, ip; assay type: functional
How it was run: (§3)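 Mice in groups of six dosed i.p. at 100 mg/kg, controls receiving 30% v/v PEG 400 in water. Writhing induced by i.p. 0.1 mL of 3% v/v acetic acid 1 h after drug. Writhes (abdominal stretch with at least one hind limb extended) counted over 30 min; % inhibition calculated. Mean ± SEM, Student's t test.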

[6] = system: Mus musculus; assay: Analgesic activity in Swiss Albino mouse assessed as inhibition of acetic acid-induced writhing responses at 100 mg/kg, ip; assay type: functional; how it was run: as §3
[7] = system: Mus musculus; assay: Anticonvulsant activity in Swiss Albino mouse at 30 mg/kg, ip after 0.5 hr by MES test; assay type: functional, organism-based; design: dose 30 mg/kg; how it was run: as §2
[8] = system: Mus musculus; assay: Anticonvulsant activity in Swiss Albino mouse at 300 mg/kg, ip after 0.5 hr by scPTZ test; assay type: functional, organism-based; design: dose 300 mg/kg; how it was run: as §2
[9] = system: Mus musculus; assay: Anticonvulsant activity in Swiss Albino mouse at 300 mg/kg, ip after 4 hrs by scPIC test; assay type: functional, organism-based; design: dose 300 mg/kg; how it was run: as §2
[10] = system: Mus musculus; assay: Anticonvulsant activity in Swiss Albino mouse at 300 mg/kg, ip after 4 hrs by scSTY test; assay type: functional, organism-based; design: dose 300 mg/kg; how it was run: as §2
[11] = system: Mus musculus; assay: Neurotoxicity in Swiss Albino mouse at 100 mg/kg, ip after 0.5 hr by rotarod test; assay type: functional, organism-based; design: dose 100 mg/kg; how it was run: as §1

Compound: O=C1NC(=O)C(c2ccccc2)(c2ccccc2)N1
- Activity [1]: Active
- Activity [2]: Active
- Activity [3]: inactive
- Activity [4]: inactive
- Activity [5]: inactive
- Activity [6]: inactive
- Activity [7]: Active
- Activity [8]: inactive
- Activity [9]: inactive
- Activity [10]: inactive
- Activity [11]: Active
